Where “and” joins values, the source holds several entries; their conditions need not be identical. Equal values may be shown once.

This is an account of results in ChEMBL document CHEMBL1121415, “Inhibition of histamine-induced gastric secretion by flavone-6-carboxylic acids” (1980).

Assay type in all cases: functional
Test [1] has as its system Rattus norvegicus. Briefly: Inhibition of histamine-induced gastric acid secretion in the rat following 80 mg/kg s.c. administration. The note with it: Stomach, sc. A digest of the protocol: (§1)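 Compound was given subcutaneously at 1 mL/kg to 48-h-fasted rats in groups of 10; controls received saline. Pylorus ligation under ether followed 30 min later. Histamine 2.5 mg/kg sc was given at 15-min intervals for 3 h. Gastric juice was titrated with 0.02 N NaOH to pH 7.0 to give total acid output, expressed as % mean inhibition vs controls, with ANOVA.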

Test [2] has as its system Rattus norvegicus. Briefly: The compound was tested for its ability to inhibit histamine-induced gastric acid secretion in the rat at a dose of 70 mg/kg, sc. Conditions: Stomach, route subcutaneous. A digest of the protocol:
as §1

In test [3] the test system is Rattus norvegicus. Briefly: The compound was tested for its ability to inhibit histamine-induced gastric acid secretion in the rat at a dose of 76 mg/kg, sc. Conditions: Stomach, route subcutaneous. The method, boiled down:
as §1

Test [4] concerns Rattus norvegicus. Briefly: % inhibition in total acid secretion when tested orally in rat ligated stomach preparation at 100 mg/kg peroral dose. Conditions: route oral. The method, boiled down:
(§2)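 Rats fasted 48 h with water ad libitum, in groups of 10, were dosed orally by gavage at 1 mL/kg; controls received saline. After 30 min, under ether, the pylorus was ligated. Histamine 2.5 mg/kg sc was given right after surgery and every 15 min for 3 h. Gastric juice was titrated with 0.02 N NaOH to pH 7.0 ± 0.1 as mequiv H+/100 g. Mean % inhibition vs controls was tested by ANOVA.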

Test [5] deals with Rattus norvegicus. Briefly: % inhibition in total acid secretion when tested orally in rat ligated stomach preparation at 200 mg/kg peroral dose. The note with it: route oral. The method, boiled down: as §2
Test [6] concerns Rattus norvegicus. Briefly: Determined as […] and at 100 mg/kg peroral dose. The note with it: route oral. The method, boiled down:
as §2

In test [7] the test system is Rattus norvegicus. Briefly: Gastric juice volume when tested orally in rat ligated stomach preparation at 100 mg/kg peroral dose. The note with it: route oral. The method, boiled down:
(§3)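 Orally gavaged rats (1 mL/kg; saline controls; 48-h fast, groups of 10) had pylorus ligation under ether 30 min post-dose. They then received histamine 2.5 mg/kg sc every 15 min for 3 h. At sacrifice, stomach contents were aspirated and the gastric juice volume in mL was recorded. Results are given as mean ± SD.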

Test [8] relates to Rattus norvegicus. Briefly: Gastric juice volume when tested orally in rat ligated stomach preparation at 50 mg/kg peroral dose. Conditions: route oral. The method, boiled down: as §3
Test [9] relates to Rattus norvegicus. Briefly: Gastric juice volume when tested orally in rat ligated stomach preparation at 200 mg/kg peroral dose. The note with it: route oral. The method, boiled down: as §3
The subject of test [10] is Rattus norvegicus. Briefly: Determined as […] and at 50 mg/kg peroral dose. The note with it: route oral. A digest of the protocol:
as §2

Test [11] relates to Rattus norvegicus. Briefly: Gastric juice volume when tested orally in rat ligated stomach preparation at 150 mg/kg peroral dose. The note with it: route oral. The method, boiled down:
as §3

The subject of test [12] is Rattus norvegicus. Briefly: Determined as […] and at 200 mg/kg peroral dose. Conditions: route oral. A digest of the protocol:
as §2

For test [13], the system named is Rattus norvegicus. Briefly: Determined as […] and at 150 mg/kg peroral dose. Conditions: route oral. A digest of the protocol:
as §2

For test [14], the system named is Rattus norvegicus. Briefly: The compound was tested for its ability to inhibit histamine-induced gastric acid secretion in the rat at a dose of 60 mg/kg, sc. The note with it: Stomach, route subcutaneous. The method, boiled down: as §1
The subject of test [15] is Rattus norvegicus. Briefly: The compound was tested for its ability to inhibit histamine-induced gastric acid secretion in the rat at a dose of 66 mg/kg, sc. Conditions: Stomach, route subcutaneous. A digest of the protocol:
as §1

Test [16] deals with Rattus norvegicus. Briefly: The compound was tested for its ability to inhibit histamine-induced gastric acid secretion in the rat at a dose of 90 mg/kg, sc. The note with it: Stomach, route subcutaneous. The method, boiled down:
as §1

Test [17] concerns Rattus norvegicus. Briefly: Gastric juice volume when tested orally in rat ligated stomach preparation at 75 mg/kg peroral dose. Conditions: route oral. A digest of the protocol:
as §3

In test [18] the test system is Rattus norvegicus. Briefly: Determined as […] and at 75 mg/kg peroral dose. The note with it: route oral. A digest of the protocol:
as §2

The test system of test [19] is Rattus norvegicus. Briefly: % inhibition in total acid secretion when tested orally in rat ligated stomach preparation at 150 mg/kg peroral dose. The note with it: route oral. A digest of the protocol: as §2
The subject of test [20] is Rattus norvegicus. Briefly: % inhibition in total acid secretion when tested orally in rat ligated stomach preparation at 75 mg/kg peroral dose. The note with it: route oral. The method, boiled down: as §2

For orientation: inhibition in vivo means the change of the read-out against control, counted positive when it falls. Consider `COc1ccc(-c2oc3ccc(C(=O)O)cc3c(=O)c2OC)cc1`, for which the inhibition in vivo at 80 mg/kg in the test on Rattus norvegicus [1] was 22%.
With `CS(=O)(=O)c1ccc(-c2cc(=O)c3cc(C(=O)O)ccc3o2)cc1`, the inhibition in vivo at 70 mg/kg in the test on Rattus norvegicus [2] is 41%.
As for `CC(C)c1ccc(-c2oc3ccc(C(=O)O)cc3c(=O)c2O)cc1`, the inhibition in vivo at 80 mg/kg in the test on Rattus norvegicus [1] is 24%.
In the case of `O=C(O)c1ccc2oc(-c3ccccc3Br)c(O)c(=O)c2c1`, the inhibition in vivo at 80 mg/kg in the test with Rattus norvegicus [1] was determined as 22%.
In the case of `CCCCCCOc1ccc(-c2oc3ccc(C(=O)O)cc3c(=O)c2OC)cc1`, in the test on Rattus norvegicus [3], the inhibition in vivo at 76 mg/kg is -12%.
Take `CCCCCCc1ccc(-c2cc(=O)c3cc(C(=O)O)ccc3o2)cc1`: in the test with Rattus norvegicus [1], the inhibition in vivo at 80 mg/kg worked out at 2%.
In the case of `Cc1ccc(-c2oc3ccc(C(=O)O)cc3c(=O)c2OC(C)C)cc1`, the inhibition in vivo at 80 mg/kg in the test on Rattus norvegicus [1] came to 8%.
On to `O=C(O)c1ccc2oc(-c3ccc(Cl)cc3)c(O)c(=O)c2c1`, for which the inhibition in vivo at 80 mg/kg in the test on Rattus norvegicus [1] was -19%.
The same measure, in the same setting: then `COc1ccc(-c2oc3ccc(C(=O)O)cc3c(=O)c2O)cc1`, with 24%.
For the molecule `O=C(O)c1ccc(-c2oc3ccc(C(=O)O)cc3c(=O)c2O)cc1`, the inhibition in vivo at 80 mg/kg in the test on Rattus norvegicus [1] stood at 23%.
As a reminder, the Inhibition is the percentage by which the read-out fell short of the control. A low value points to a response near the control. With `COc1ccc(-c2oc3ccc(C(=O)O)cc3c(=O)c2OC(C)C)cc1`, the Inhibition in the test on Rattus norvegicus [4] was 4% and 9%; in the test with Rattus norvegicus [5], 34% and 59%. The “mequiv of HCl” value in the test with Rattus norvegicus [6] is 0.226; with Rattus norvegicus [10] it was 0.238; in the test on Rattus norvegicus [12], 0.101; with Rattus norvegicus [13], 0.161. The Volume with Rattus norvegicus [7] amounted to 5.16 mL; in the test with Rattus norvegicus [8], 5.13 mL; in the test with Rattus norvegicus [9], 3.68 mL; in the test on Rattus norvegicus [11] it was 4.8 mL. Further, the inhibition in vivo at 80 mg/kg in the test on Rattus norvegicus [1] was 35%.
For the molecule `COc1c(-c2ccc(Cl)cc2)oc2ccc(C(=O)O)cc2c1=O`, in the test on Rattus norvegicus [1], the inhibition in vivo at 80 mg/kg amounted to 34%.
As for `COc1ccc(-c2cc(=O)c3cc(C(=O)O)ccc3o2)cc1`, the inhibition in vivo at 80 mg/kg in the test on Rattus norvegicus [1] turned out to be 13%.
Turning to `Cc1ccc(-c2oc3ccc(C(=O)O)cc3c(=O)c2O)cc1`, the inhibition in vivo at 80 mg/kg with Rattus norvegicus [1] is -6%.
As for `CCOc1ccc(-c2oc3ccc(C(=O)O)cc3c(=O)c2OC(C)C)cc1`, in the test with Rattus norvegicus [14], the inhibition in vivo at 60 mg/kg came to 18%.
In the case of `Cc1ccccc1-c1oc2ccc(C(=O)O)cc2c(=O)c1O`, the inhibition in vivo at 80 mg/kg in the test on Rattus norvegicus [1] was determined as 15%.
As for `O=C(O)c1ccc2oc(-c3ccc(F)cc3)cc(=O)c2c1`, the inhibition in vivo at 80 mg/kg in the test on Rattus norvegicus [1] was 21%.
Still for that read-out and setting: in the case of `CC(C)Oc1c(-c2ccc(C(C)C)cc2)oc2ccc(C(=O)O)cc2c1=O` it was 20%.
With `COc1c(-c2ccc(F)cc2)oc2ccc(C(=O)O)cc2c1=O`, the inhibition in vivo at 70 mg/kg in the test with Rattus norvegicus [2] was found to be 4%.
On to `COc1c(-c2ccc(C)cc2)oc2ccc(C(=O)O)cc2c1=O`, for which the inhibition in vivo at 80 mg/kg in the test on Rattus norvegicus [1] was 4%.
With `COc1cccc(-c2oc3ccc(C(=O)O)cc3c(=O)c2OC(C)C)c1`, the inhibition in vivo at 66 mg/kg in the test on Rattus norvegicus [15] turned out to be 12%.
For the molecule `CC(C)c1ccc(-c2cc(=O)c3cc(C(=O)O)ccc3o2)cc1`, the inhibition in vivo at 80 mg/kg in the test with Rattus norvegicus [1] came to 19%.
Take `CCCCCCOc1ccc(-c2oc3ccc(C(=O)O)cc3c(=O)c2O)cc1`: the inhibition in vivo at 80 mg/kg with Rattus norvegicus [1] is -11%.
Take `COc1cc(-c2oc3ccc(C(=O)O)cc3c(=O)c2O)cc(OC)c1OC`: in the test on Rattus norvegicus [1], the inhibition in vivo at 80 mg/kg worked out at 24%.
Turning to `COc1c(-c2ccc(C(C)C)cc2)oc2ccc(C(=O)O)cc2c1=O`, the inhibition in vivo at 80 mg/kg in the test on Rattus norvegicus [1] was found to be 18%.
For the molecule `C/N=C(\S)NCCCCc1c[nH]cn1` [BURIMAMIDE], the inhibition in vivo at 90 mg/kg in the test with Rattus norvegicus [16] was 49%.
In the case of `CNC(=S)NCCSCc1[nH]cnc1C` [METIAMIDE], the Volume was 2.99 mL with Rattus norvegicus [17] and 1.7 mL in the test on Rattus norvegicus [11]. The entries for the “mequiv of HCl” value in the test with Rattus norvegicus [18] and with Rattus norvegicus [13] were 0.148 and 0.064, respectively. For the same molecule, the inhibition in vivo at 150 mg/kg with Rattus norvegicus [19] stood at 76%. Moreover, the inhibition in vivo at 75 mg/kg in the test on Rattus norvegicus [20] was determined as 46%.
